Test results from ChEMBL document CHEMBL1144402, “Effect of a 6-cyano substituent in 14-oxygenated N-methylmorphinans on opioid receptor binding and antinociceptive potency” (J Med Chem, 2005).

Assays:
[1] = target: Kappa-type opioid receptor (Rattus norvegicus, UniProt P34975); assay: Displacement of[3H]U69,593 from kappa opioid receptor of rat brain membranes
In short: (§1)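 Competitive binding on rat brain membrane preparations with the tritiated radioligand named for each receptor (μ, [3H]DAMGO; δ, [3H][Ile5,6]deltorphin II; κ, [3H]U69,593). Affinity is reported as inhibition constant (Ki).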

Mu-type opioid receptor = Mu-type opioid receptor (Rattus norvegicus, UniProt P33535); assay: Displacement of [3H][DAMGO] from mu opioid receptor of rat brain membranes; assay type: cell membranes, Membrane; in short: as §1
Mus musculus [2] = assay: In vivo analgesic effect of the compound (sc) assessed as antinociceptive potency by hot plate test in mice; assay type: functional
In short: (§2)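 Male ICR mice of 20–30 g, each animal tested only once. Drug given subcutaneously at a minimum of three doses, 6–10 mice per dose. Hot-plate, tail-flick and p-phenylquinone writhing tests were run as modified procedures. Potency is given as the 50% effective dose with 95% confidence limits.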

[3] = target: Delta-type opioid receptor (Rattus norvegicus, UniProt P33533); assay: Displacement of [3H]Ile5,6]-deltorphin II from delta opioid receptor of rat brain membranes; assay type: cell membranes, Membrane; in short: as §1
Mus musculus [4] = assay: In vivo analgesic effect of the compound (sc) assessed as antinociceptive potency by p-phenylquinone writhing test in mice; assay type: functional; in short: as §2
Mus musculus [5] = assay: In vivo analgesic effect of the compound (sc) assessed as antinociceptive potency by tail flick test in mice; assay type: functional; in short: as §2
Mus musculus [6] = assay: In vivo analgesic effect (sc) assessed as antinociceptive potency by tail flick test in mice; assay type: functional; in short: as §2
Mus musculus [7] = assay: In vivo analgesic effect (sc) assessed as antinociceptive potency by p-phenylquinone writhing test in mice; assay type: functional; in short: as §2
Mus musculus [8] = assay: In vivo analgesic effect (sc) assessed as antinociceptive potency by hot plate test in mice; assay type: functional; in short: as §2

Sequence of Mu-type opioid receptor (P33535 whole entry): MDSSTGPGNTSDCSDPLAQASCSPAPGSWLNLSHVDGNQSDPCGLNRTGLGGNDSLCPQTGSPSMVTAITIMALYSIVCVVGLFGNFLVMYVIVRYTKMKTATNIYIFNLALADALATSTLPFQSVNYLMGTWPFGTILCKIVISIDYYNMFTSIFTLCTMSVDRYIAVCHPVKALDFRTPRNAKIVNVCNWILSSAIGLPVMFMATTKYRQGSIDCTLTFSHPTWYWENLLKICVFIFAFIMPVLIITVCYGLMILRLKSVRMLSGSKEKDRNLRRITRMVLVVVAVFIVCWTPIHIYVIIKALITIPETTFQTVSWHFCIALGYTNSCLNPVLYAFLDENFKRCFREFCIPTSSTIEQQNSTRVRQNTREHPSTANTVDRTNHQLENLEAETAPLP
Sequence of Delta-type opioid receptor (P33533 whole entry): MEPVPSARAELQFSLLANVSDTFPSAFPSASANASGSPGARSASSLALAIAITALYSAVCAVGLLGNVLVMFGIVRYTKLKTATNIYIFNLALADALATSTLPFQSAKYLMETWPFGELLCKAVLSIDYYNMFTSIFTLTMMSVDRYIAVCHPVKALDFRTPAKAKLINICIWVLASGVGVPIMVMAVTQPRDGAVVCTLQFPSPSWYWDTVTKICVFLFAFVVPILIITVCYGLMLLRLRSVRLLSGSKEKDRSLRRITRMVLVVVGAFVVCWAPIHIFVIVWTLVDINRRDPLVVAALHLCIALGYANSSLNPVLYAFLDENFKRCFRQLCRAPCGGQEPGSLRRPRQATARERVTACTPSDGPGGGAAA
Sequence of Kappa-type opioid receptor (P34975 whole entry): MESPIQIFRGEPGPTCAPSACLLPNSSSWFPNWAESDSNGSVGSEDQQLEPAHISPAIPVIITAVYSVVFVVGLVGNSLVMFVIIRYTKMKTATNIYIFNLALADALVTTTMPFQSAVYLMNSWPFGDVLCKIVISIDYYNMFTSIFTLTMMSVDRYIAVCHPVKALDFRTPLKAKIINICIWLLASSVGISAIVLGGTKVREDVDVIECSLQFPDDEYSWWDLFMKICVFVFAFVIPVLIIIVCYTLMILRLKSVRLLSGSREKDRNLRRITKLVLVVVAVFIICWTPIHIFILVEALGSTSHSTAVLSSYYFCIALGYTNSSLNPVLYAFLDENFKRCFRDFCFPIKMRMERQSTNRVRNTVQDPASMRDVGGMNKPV

| SMILES | Ki [1] [nM] | Ki (Mu-type opioid receptor) [nM] | ED50 (Mus musculus [2]) [mg/kg] | Ki [3] [nM] | ED50 (Mus musculus [4]) [mg/kg] | ED50 (Mus musculus [5]) [mg/kg] | ED50 (Mus musculus [6]) [mg/kg] | ED50 (Mus musculus [7]) [mg/kg] | ED50 (Mus musculus [8]) [mg/kg] |
| --- | --- | --- | --- | --- | --- | --- | --- | --- | --- |
| COc1ccc2c(c1O)[C@]13CCN(C)[C@H](C2)[C@]1(OC)CCC(=O)C3 | 592 | 4.65 | 0.29 | 180 |  |  |  |  |  |
| COc1ccc2c(c1OC)[C@]13CCN(C)[C@H](C2)[C@]1(O)CCC(=O)C3 | 693 | 3.88 | 0.14 | 91.6 |  |  |  |  |  |
| COc1ccc2c(c1O)[C@@]13C=C(C#N)CC[C@@]1(OC)[C@@H](C2)N(C)CC3 | 378 | 5.38 | 0.25 | 197 | 0.11 | 0.21 |  |  |  |
| COc1ccc2c(c1O)[C@]13CCN(C)[C@H](C2)[C@]1(O)CCC(=O)C3 | 763 | 32.6 | 2.6 | 881 |  |  |  |  |  |
| COc1ccc2c(c1O)[C@@]13C=C(C#N)CC[C@@]1(O)[C@@H](C2)N(C)CC3 | 1650 |  | 0.5 | 498 | 0.18 | 1.88 |  |  |  |
| COc1ccc2c(c1OC)[C@@]13C=C(C#N)CC[C@@]1(O)[C@@H](C2)N(C)CC3 | 364 | 2.44 | 0.15 | 107 | 0.026 | 0.018 |  |  |  |
| COc1ccc2c3c1O[C@H]1C(=O)CC[C@@]4(O)[C@@H](C2)N(C)CC[C@]314 [OXYCODONE] |  |  |  |  |  |  | 0.94 | 0.38 | 1.37 |
